The list is not random: actives were taken first. Their share in the collection is about 2.1%.
MEKK2 mut-MEK5: signal of MEK5 binding to mutant human MEKK2 PB1 domain | percent response, % at 10 µM | actives 0.35% (n = 290,000) | bead flow cytometry, Alexa488-MEK5 binding to MEKK2 mutant; in the data active = percent response above about 24%, passing the limit was not always enough
GSK3A inh: blocks human GSK-3 alpha kinase. actives 0.1% (n = 320,000). P49840. AID 2650. inhibition, % at 10 µM. ADP-Glo luminescence, 60 min;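 active = more than half of replicates show inhibition above 20%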;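 also: GST-tagged GSK-3 alpha with peptide substrate and 25 µM ATP; 0% = DMSO neutral wells and 100% = GW8510 positive control wells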
GSK3beta inhib: inhibitors of human GSK3beta kinase; AID 2097; activity score (negative = inhibition), % at 10 µM; actives 0.038% (n = 300,000); GST-GSK3beta kinase, ADP-Glo luminescence, 60 min; active compounds read low;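 active = more than half of replicate wells score below -50%, meaning over 50% inhibition versus plate controls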;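 also: 0% = median DMSO wells and -100% = median GW8510 positive control wells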
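Test system – GST-tagged human GSK3beta kinase, cell-free · Incubation – 60 min enzyme reaction, room temperature · Signal – ADP-Glo luminescence · Also added – peptide substrate and ATP at 25 µM · Controls – DMSO neutral wells and GW8510 at 20 µM as positive · Buffer or medium – Tris/MgCl2 kinase buffer · Measure – Luminescence-derived activity versus plate DMSO and GW8510 wells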
MEKK2 WT-MEK5: raises or lowers MEK5 binding to wildtype human MEKK2 PB1 domain; bead flow cytometry, Alexa488-MEK5 binding to MEKK2 WT; actives lie on both sides; actives 1.1% (n = 290,000); AID 1531; binding response (% of control), % at 10 µM; in the data active = binding response below about 67% or above about 130%
MEKK3 PB1 HTS: modulators (inhibitors or enhancers) of MEK5 binding to human MEKK3 PB1 domain; binding response (% of control), % at 10 µM; bead-based flow cytometry, Alexa488-MEK5 binding to MEKK3; actives lie on both sides; 0 = blocked by unlabeled MEK5, 100 = vehicle; Q99759; actives 1.4% (n = 290,000); AID 1529;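 active = binding response more than 3 SD above or below the average of its plate-row segment, actives on both sides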;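 also: Alexa488 bead fluorescence after subtracting the streptavidin-only scavenger bead signal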
Target sequence (Q99759 whole entry, looked up, the tested form may be a part): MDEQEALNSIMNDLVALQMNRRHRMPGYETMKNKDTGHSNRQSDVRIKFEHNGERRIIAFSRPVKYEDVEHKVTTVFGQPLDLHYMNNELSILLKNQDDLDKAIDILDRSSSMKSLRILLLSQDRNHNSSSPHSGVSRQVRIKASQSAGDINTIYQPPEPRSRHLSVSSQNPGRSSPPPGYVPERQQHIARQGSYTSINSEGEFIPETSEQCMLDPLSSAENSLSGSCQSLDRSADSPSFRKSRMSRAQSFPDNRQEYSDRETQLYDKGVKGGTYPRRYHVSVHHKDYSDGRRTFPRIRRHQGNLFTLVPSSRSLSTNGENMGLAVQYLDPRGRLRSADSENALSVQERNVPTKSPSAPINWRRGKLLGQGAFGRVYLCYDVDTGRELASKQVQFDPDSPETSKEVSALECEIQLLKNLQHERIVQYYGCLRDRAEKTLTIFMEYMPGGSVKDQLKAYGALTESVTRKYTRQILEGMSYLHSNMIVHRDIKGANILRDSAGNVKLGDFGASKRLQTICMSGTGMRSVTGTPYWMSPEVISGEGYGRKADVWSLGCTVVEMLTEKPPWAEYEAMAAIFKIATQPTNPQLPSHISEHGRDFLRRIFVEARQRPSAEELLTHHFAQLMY
STK33 inh: human STK33 kinase inhibition; Q9BYT3; purified STK33, MBP phosphorylation, ADP-Glo luminescence; inhibition, % at 10 µM; actives 0.073% (n = 320,000); AID 2661;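 active = inhibition at or above 25%, using the most active replicate where run in duplicate; inactive = inhibition below 25%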
MEKK2wt confirm: raises or lowers MEK5 binding to wildtype human MEKK2, retest | shares compounds with MEKK3 PB1 HTS | bead flow cytometry, Alexa488-MEK5 binding to MEKK2 WT; actives lie on both sides | binding response (% of control), % at 10 µM | actives 2.4% (n = 5,900); in the data active = binding response below about 16% or above about 210%; inactive = in between
MEKK2mut-MEK5: signal of MEK5 binding to mutant human MEKK2, retest; bead flow cytometry, Alexa488-MEK5 binding to MEKK2 mutant; actives 2% (n = 5,900); AID 1893; percent response, % at 10 µM; shares compounds with MEKK3 PB1 HTS; in the data active = percent response mostly above about 71%, no sharp cut-off; inactive = mostly below about 38%;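 also: higher means compound restores mutant binding toward wildtype level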
MEKK3-MEK5 inh: MEKK3-MEK5 PB1 inhibition, single concentration confirmation; AID 1894; shares compounds with MEKK3 PB1 HTS; actives 1.8% (n = 5,900); binding response (% of control), % at 10 µM; bead flow cytometry, Alexa488-MEK5 binding to MEKK3; active compounds read low;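 active = binding response below 72% of control, or above a set upper limit, though filed actives all read lower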;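 also: 100% = DMSO only wells and 0% = binding blocked by excess unlabeled MEK5; lower values mean stronger disruption of MEK5 binding to MEKK3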
* = called active by the depositor; . = no result given; [ ] = another dose, or the depositor's remark.

SMILES	MEKK2 mut-MEK5	GSK3A inh	GSK3beta inhib	MEKK2 WT-MEK5	MEKK3 PB1 HTS	STK33 inh	MEKK2wt confirm	MEKK2mut-MEK5	MEKK3-MEK5 inh
C=CCn1c(SCC(=O)c2c(N)n(C)c(=O)n(C)c2=O)nnc1-c1ccccc1F	108*	-39	-2	85	107	-2	101	2	103
O=S(=O)(NC1CCCC1)c1ccc(S(=O)(=O)N(Cc2cccs2)CC2CCCO2)cc1 (stereo not given)	-31	4	0	-2.0*[inhibitor]	1.0*[inhibitor]	-3	102	4	105
CCCc1cc(C(=O)Nc2ccc(C(=O)c3ccc(C)cc3)cc2)n(C)n1	7	1	0	108	101	-1	.	.	.
Cc1cccc(C)c1NC(=O)C1(N(Cc2ccco2)C(=O)CC2NC(=O)NC2=O)CCCC1 (stereo not given)	-16	-24	-2	3.0*[inhibitor]	3.0*[inhibitor]	0	104	6	109
CCCCCCCNC(=O)C1(CC2CC(c3ccc(Cl)cc3)=NO2)CCNCC1 (stereo not given)	11	7	0	158*	106	-2	150	22	105
O=C(c1ccco1)N1CCN(C(=O)c2ccc(COc3ccc4c(c3)CCC4)o2)CC1	-9	1	1	-4.0*[inhibitor]	0.0*[inhibitor]	0	98	-1	99
O=C(CN1CCN(S(=O)(=O)c2ccc(F)cc2)CC1)Nc1ccc2c(c1)OCO2	12	4	2	103	105	0	.	.	.
COc1ccc2nc(C)cc(N/N=C/c3ccccc3)c2c1	.	2	.	.	.	0	.	.	.
CCn1c(SCC(=O)Nc2ccc(OC)cc2)nc2c(c1=O)SCC2	8	1	0	107	105	1	.	.	.
COc1ccc(-c2csc(N(CCCN(C)C)C(=O)c3ccccc3Cl)n2)cc1	28*	4	0	138*	107	1	167	70*	102
CCCNC(=O)Cn1c(=O)/c(=C\c2ccc(-c3cccc([N+](=O)[O-])c3)o2)s/c1=C\C(=O)C(C)(C)C	-3	1	-1	76	99	1	.	.	.
COc1ccc(/C=N/NC(=O)c2ccc(F)cc2)cc1CN1CCc2cc(OC)c(OC)cc2C1C (stereo not given)	16	-2	0	118	104	0	.	.	.
CC(=O)Oc1ccc(/C=C(\NC(=O)c2cccc(Br)c2)C(=O)Nc2ccc(C(=O)O)cc2)cc1	.	-2	-1	.	.	2	.	.	.
O=C(NC1CCC(O)CC1)c1ccc2c(c1)S(=O)(=O)N=C1CCCCCN12 (stereo not given)	.	0	4	.	.	1	.	.	.
O=C(C1=C[C@@H](c2ccc(C(F)(F)F)cc2)C[C@@H](OCCCCO)O1)N1CCN(Cc2ccccc2)CC1	2	-1	-25	103	73*[inhibitor]	0	107	3	104
CCCCN(C(=O)C1CC(=O)N(CCc2ccc(OC)c(OC)c2)C1)c1c(N)n(CCCC)c(=O)[nH]c1=O (stereo not given)	.	1	-1	.	.	-2	.	.	.
Cc1nnc(NC(=O)c2cc(S(=O)(=O)N3CCCCC3)ccc2Cl)s1	8	-1	-1	108	104	1	.	.	.
CC1(C)C(=O)OC(c2cccn2-c2ccc([N+](=O)[O-])cc2)C(C)(C)C1=O (stereo not given)	0	5	5	104	136*	-2	103	2	104
CCOc1ccc(OCCN2CCCCC2)cc1	-3	.	2	92	93	.	.	.	.
CN(C)S(=O)(=O)c1cccc(NC(=O)c2cc(-c3cccs3)nn2-c2ccccc2)c1	0	-2	-7	108	142*	-1	98	-1	106

Assay outcomes: PubChem, several laboratories
